{
  "source": "paper PMC2904523",
  "about": "(Journal of medicinal chemistry, 2010)",
  "key": {"[1]": {"system": "RT of HIV-1DH012 (lysate)", "assay": "RT enzymatic inhibition", "assay_type": "biochemical", "conditions": "RT from HIV-1DH012 lysate; Figure 3; average of three assays", "summary_of_the_method": "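Reverse transcriptase came from a lysate of HIV-1DH012, a primary viral isolate. Enzyme activity was measured at various test compound concentrations with a commercial colorimetric HIV-1 RT kit, following the manufacturer's protocol. Each value is the average of three independent assays.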"}, "HIV-1 IIIB": {"system": "HIV-1 IIIB", "assay": "HIV growth inhibition assay in H9 lymphocytes", "conditions": "for EC50 (concentration that causes 50% inhibition of HIV-1 IIIB replication): HIV-1 IIIB in H9 cells, Panacos, average of three independent assays; for selectivity ratio at 6 days: human, SI (selective index) = CC50/EC50, HIV-1 IIIB in H9 cells"}},
  "data": [
    {"smiles": "Cc1cc(C#N)cc(C)c1Oc1nc(Nc2ccc(C#N)cc2)nc(N)c1Br", "note": "[Compound 4, etravirine, reference compound]", "values": [
      {"measurement": "RT inhibition activity", "setting": "[1]", "result": "potently inhibited RT activity"}
    ]},
    {"smiles": "Cc1cc(Br)cc(C)c1Oc1cc(Nc2ccc(C#N)cc2)c([N+](=O)[O-])cc1[N+](=O)[O-]", "note": "[Compound 19, 5-(4″-Bromo-2″,6″-dimethylphenoxy)-N-(4′-cyanophenyl)-2,4-dinitrsoaniline]", "values": [
      {"measurement": "EC50 (concentration that causes 50% inhibition of HIV-1 IIIB replication)", "setting": "HIV-1 IIIB", "result": "sub-micromolar level"}
    ]},
    {"smiles": "Cc1cccc(C)c1Oc1cc(Nc2ccc(C#N)cc2)c([N+](=O)[O-])cc1[N+](=O)[O-]", "note": "[Compound 20, N-(4′-Cyanophenyl)-5-(2″,6″-dimethylphenoxy)-2,4-dinitroaniline]", "values": [
      {"measurement": "EC50 (concentration that causes 50% inhibition of HIV-1 IIIB replication)", "setting": "HIV-1 IIIB", "result": "sub-micromolar level"},
      {"measurement": "selectivity ratio at 6 days", "setting": "HIV-1 IIIB", "result": "113 to 313"}
    ]},
    {"smiles": "Cc1cc(C)c(Oc2cc(Nc3ccc(C#N)cc3)c([N+](=O)[O-])cc2[N+](=O)[O-])c(C)c1", "note": "[Compound 22, N-(4′-Cyanophenyl)-2,4-dinitro-5-(2″,4″,6″-trimethylphenoxy)aniline]", "values": [
      {"measurement": "EC50 (concentration that causes 50% inhibition of HIV-1 IIIB replication)", "setting": "HIV-1 IIIB", "result": "sub-micromolar level"},
      {"measurement": "selectivity ratio at 6 days", "setting": "HIV-1 IIIB", "result": "113 to 313"}
    ]},
    {"smiles": "Cc1cc(Br)cc(C)c1Oc1ccc([N+](=O)[O-])c(Nc2ccc(C#N)cc2)c1", "note": "[Compound 24, 5-(4″-Bromo-2″,6″-dimethylphenoxy)-N-(4′-cyanophenyl)-2-nitroaniline]", "values": [
      {"measurement": "EC50 (concentration that causes 50% inhibition of HIV-1 IIIB replication)", "setting": "HIV-1 IIIB", "result": "sub-micromolar level"},
      {"measurement": "selectivity ratio at 6 days", "setting": "HIV-1 IIIB", "result": "113 to 313"}
    ]},
    {"smiles": "Cc1cc(C#N)cc(C)c1Oc1ccc([N+](=O)[O-])c(Nc2ccc(C#N)cc2)c1", "note": "[Compound 26, 5-(4″-Cyano-2″,6″-dimethylphenoxy)-N-(4′-cyanophenyl)-2-nitroaniline]", "values": [
      {"measurement": "EC50 (concentration that causes 50% inhibition of HIV-1 IIIB replication)", "setting": "HIV-1 IIIB", "result": "sub-micromolar level"}
    ]},
    {"smiles": "Cc1cc(Br)cc(C)c1Oc1cc(Nc2ccc(C#N)cc2)c(N)cc1N", "note": "[Compound 32, 5-(4″-Bromo-2″,6″-dimethylphenoxy)-N^1-(4′-cyanophenyl)benzene-1,2,4-triamine]", "values": [
      {"measurement": "EC50 (concentration that causes 50% inhibition of HIV-1 IIIB replication)", "setting": "HIV-1 IIIB", "result": "sub-micromolar level"}
    ]},
    {"smiles": "Cc1cc(C#N)cc(C)c1Oc1cc(Nc2ccc(C#N)cc2)c(N)cc1N", "note": "[Compound 34, 5-(4″-Cyano-2″,6″-dimethylphenoxy)-N^1-(4′-cyanophenyl)benzene-1,2,4-triamine]", "values": [
      {"measurement": "RT inhibition activity", "setting": "[1]", "result": "potently inhibited RT activity"}
    ]},
    {"smiles": "Cc1cc(Br)cc(C)c1Oc1cc(Nc2ccc(C#N)cc2)c(N)cc1[N+](=O)[O-]", "note": "[Compound 36, 5-(4″-Bromo-2″,6″-dimethylphenoxy)-N^1-(4′-cyanophenyl)-4-nitrobenzene-1,2-diamine]", "values": [
      {"measurement": "selectivity ratio at 6 days", "setting": "HIV-1 IIIB", "result": "> 2800"}
    ]},
    {"smiles": "Cc1cc(C#N)cc(C)c1Oc1cc(Nc2ccc(C#N)cc2)c(N)cc1[N+](=O)[O-]", "note": "[Compound 37, 5-(4″-Cyano-2″,6″-dimethylphenoxy)-N^1-(4′-cyanophenyl)-4-nitrobenzene-1,2-diamine]", "values": [
      {"measurement": "RT inhibition activity", "setting": "[1]", "result": "potently inhibited RT activity"}
    ]}
  ]
}
